Consider ten molecules from ChEMBL document CHEMBL3272030, “Synthesis and biological properties of some spin-labeled 9-aminoacridines” (J Med Chem, 1976).

Assay [1] relates to Calf thymus DNA. Put plainly: Binding affinity to calf thymus DNA assessed as decrease in DNA sedimentation coefficient at 20 x 10^-6 M relative to untreated control. To be noted: Bos taurus. Format: nucleic-acid assay.
Assay [2] has as its system L1210. Put plainly: Cytotoxicity against mouse L1210 cells assessed as growth inhibition at 100 ug/ml after 24 hrs. Format: functional. Put shortly: (§1)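 L1210 leukemia cells seeded at 10^5 cells/ml and grown in static culture in RPMI 1630 medium with fetal calf serum. Drug tested at 0.01–100 µg/ml, with 24 h and 48 h exposures. Read-out is percent inhibition of growth. Assays were run in triplicate, and values are the mean of two separate experiments.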

Assay [3] relates to L1210. Put plainly: Cytotoxicity against mouse L1210 cells assessed as growth inhibition at 100 ug/ml after 48 hrs. The class given is functional. Summed up:
as §1

Assay [4] has as its system L1210. Put plainly: Cytotoxicity against mouse L1210 cells assessed as growth inhibition at 10 ug/ml after 24 hrs. Format: functional. Summed up:
as §1

The subject of assay [5] is L1210. Put plainly: Cytotoxicity against mouse L1210 cells assessed as growth inhibition at 10 ug/ml after 48 hrs. The class given is functional. Put shortly: as §1
Assay [6] deals with L1210. Put plainly: Cytotoxicity against mouse L1210 cells assessed as growth inhibition at 1 ug/ml after 24 hrs. Format: functional. Put shortly: as §1
Assay [7] deals with L1210. Put plainly: Cytotoxicity against mouse L1210 cells assessed as growth inhibition at 1 ug/ml after 48 hrs. The class given is functional. Summed up: as §1
For assay [8], the system named is L1210. Put plainly: Cytotoxicity against mouse L1210 cells assessed as growth inhibition at 0.1 ug/ml after 24 hrs. The class given is functional. Put shortly:
as §1

Assay [9] deals with L1210. Put plainly: Cytotoxicity against mouse L1210 cells assessed as growth inhibition at 0.1 ug/ml after 48 hrs. The class given is functional. Summed up:
as §1

For assay [10], the system named is L1210. Put plainly: Cytotoxicity against mouse L1210 cells assessed as growth inhibition at 0.01 ug/ml after 24 hrs. Format: functional. Summed up:
as §1

Assay [11] deals with L1210. Put plainly: Cytotoxicity against mouse L1210 cells assessed as growth inhibition at 0.01 ug/ml after 48 hrs. The class given is functional. Put shortly: as §1
For assay [12], the system named is Calf thymus DNA. Put plainly: Binding affinity to calf thymus DNA assessed as decrease in DNA sedimentation coefficient at 5.2 x 10^-6 M relative to untreated control. Format: nucleic-acid assay. To be noted: Bos taurus. Summed up: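 Calf thymus DNA was mixed with compound at 5.2 × 10^-6 M and incubated 30 min at about 22°. Sedimentation was run in an analytical ultracentrifuge at 20°, with UV scanning at 260 nm. Each run included a drug-free DNA control. Sedimentation coefficients were not corrected for density or viscosity.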

In assay [13] the target is T1, Bacterial DNA-directed RNA polymerase (Bacteria) (UniProt P0A8V2+P0A7Z4+P0A8T7+P0A800). Put plainly: Stimulation of Escherichia coli DNA-primed RNA polymerase activity using [8-14C]ATP at 400 ug/ml by scintillation counting. The class given is protein-complex assay. Summed up:
(§2)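 Commercial E. coli RNA polymerase was used, with calf thymus DNA template (3.65 µg) in 0.125 ml containing Tris-HCl pH 8.0, MgCl2, β-mercaptoethanol, CTP/UTP/GTP (0.019 µmol each) and [8-14C]ATP (0.019 µmol). Compound in DMSO was added before the enzyme; controls received DMSO. Mixtures were incubated 10 min at 37°. Acid-insoluble label was collected by filter-disk assay and counted by liquid scintillation.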

Assay [14] deals with T1, Bacterial DNA-directed RNA polymerase (Bacteria). Put plainly: Stimulation of Escherichia coli DNA-primed RNA polymerase activity using [8-14C]ATP at 200 ug/ml by scintillation counting. Format: protein-complex assay. Put shortly:
as §2

For assay [15] the target is unchanged. Put plainly: Stimulation of Escherichia coli DNA-primed RNA polymerase activity using [8-14C]ATP at 100 ug/ml by scintillation counting. The class given is protein-complex assay. Put shortly: as §2
Assay [16] has the same target. Put plainly: Stimulation of Escherichia coli DNA-primed RNA polymerase activity using [8-14C]ATP at 50 ug/ml by scintillation counting. The class given is protein-complex assay. Summed up: as §2
Assay [17] shares this target. Put plainly: Stimulation of Escherichia coli DNA-primed RNA polymerase activity using [8-14C]ATP at 25 ug/ml by scintillation counting. The class given is protein-complex assay. Put shortly:
as §2

Assay [18] shares this target. Put plainly: Stimulation of Escherichia coli DNA-primed RNA polymerase activity using [8-14C]ATP by scintillation counting. Format: protein-complex assay. Summed up:
as §2

The target is the same in assay [19]. Put plainly: Inhibition of Escherichia coli DNA-primed RNA polymerase activity using [8-14C]ATP at 400 ug/ml by scintillation counting. The class given is protein-complex assay. Also on record: scale not given: the % may be the effect or the level left. Summed up:
as §2

For assay [20] the target is unchanged. Put plainly: Inhibition of Escherichia coli DNA-primed RNA polymerase activity using [8-14C]ATP at 200 ug/ml by scintillation counting. The class given is protein-complex assay. Also on record: scale not given: the % may be the effect or the level left. Put shortly: as §2
Assay [21] shares this target. Put plainly: Inhibition of Escherichia coli DNA-primed RNA polymerase activity using [8-14C]ATP at 100 ug/ml by scintillation counting. Format: protein-complex assay. Also on record: scale not given: the % may be the effect or the level left. Put shortly: as §2
The target is the same in assay [22]. Put plainly: Inhibition of Escherichia coli DNA-primed RNA polymerase activity using [8-14C]ATP at 50 ug/ml by scintillation counting. The class given is protein-complex assay. On the set-up: scale not given: the % may be the effect or the level left. Put shortly:
as §2

The target is the same in assay [23]. Put plainly: Inhibition of Escherichia coli DNA-primed RNA polymerase activity using [8-14C]ATP at 25 ug/ml by scintillation counting. On the set-up: scale not given: the % may be the effect or the level left. Format: protein-complex assay. Summed up:
as §2

The target in assay [24] is Bacterial DNA-directed RNA polymerase (Bacteria, UniProt P0A7Z4+P0A800+P0A8T7+P0A8V2). Put plainly: Inhibition of Escherichia coli DNA-primed RNA polymerase activity using [8-14C]ATP by scintillation counting. The class given is protein-complex assay. Put shortly: as §2
Assay [25] relates to Calf thymus DNA. Put plainly: Binding affinity to calf thymus DNA by ESR spectrum. Format: nucleic-acid assay. The note with it: Bos taurus.

Active and inactive are the calls of the source. The calls are words filed in the database; no cut-off is given here.

T1 sequence (P0A7Z4 whole entry partner): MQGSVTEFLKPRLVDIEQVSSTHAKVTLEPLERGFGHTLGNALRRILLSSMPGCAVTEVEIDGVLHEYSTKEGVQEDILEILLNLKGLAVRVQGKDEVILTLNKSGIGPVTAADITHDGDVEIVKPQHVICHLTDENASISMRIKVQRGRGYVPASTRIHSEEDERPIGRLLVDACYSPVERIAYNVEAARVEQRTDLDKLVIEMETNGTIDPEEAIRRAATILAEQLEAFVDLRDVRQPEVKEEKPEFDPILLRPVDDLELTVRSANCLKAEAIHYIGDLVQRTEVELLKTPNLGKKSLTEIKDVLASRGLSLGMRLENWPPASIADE
T1 sequence (P0A800 2-91 partner limits assumed): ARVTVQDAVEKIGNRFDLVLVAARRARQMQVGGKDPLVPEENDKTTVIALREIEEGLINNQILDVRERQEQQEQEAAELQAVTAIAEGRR
T1 sequence (P0A8T7 whole entry partner): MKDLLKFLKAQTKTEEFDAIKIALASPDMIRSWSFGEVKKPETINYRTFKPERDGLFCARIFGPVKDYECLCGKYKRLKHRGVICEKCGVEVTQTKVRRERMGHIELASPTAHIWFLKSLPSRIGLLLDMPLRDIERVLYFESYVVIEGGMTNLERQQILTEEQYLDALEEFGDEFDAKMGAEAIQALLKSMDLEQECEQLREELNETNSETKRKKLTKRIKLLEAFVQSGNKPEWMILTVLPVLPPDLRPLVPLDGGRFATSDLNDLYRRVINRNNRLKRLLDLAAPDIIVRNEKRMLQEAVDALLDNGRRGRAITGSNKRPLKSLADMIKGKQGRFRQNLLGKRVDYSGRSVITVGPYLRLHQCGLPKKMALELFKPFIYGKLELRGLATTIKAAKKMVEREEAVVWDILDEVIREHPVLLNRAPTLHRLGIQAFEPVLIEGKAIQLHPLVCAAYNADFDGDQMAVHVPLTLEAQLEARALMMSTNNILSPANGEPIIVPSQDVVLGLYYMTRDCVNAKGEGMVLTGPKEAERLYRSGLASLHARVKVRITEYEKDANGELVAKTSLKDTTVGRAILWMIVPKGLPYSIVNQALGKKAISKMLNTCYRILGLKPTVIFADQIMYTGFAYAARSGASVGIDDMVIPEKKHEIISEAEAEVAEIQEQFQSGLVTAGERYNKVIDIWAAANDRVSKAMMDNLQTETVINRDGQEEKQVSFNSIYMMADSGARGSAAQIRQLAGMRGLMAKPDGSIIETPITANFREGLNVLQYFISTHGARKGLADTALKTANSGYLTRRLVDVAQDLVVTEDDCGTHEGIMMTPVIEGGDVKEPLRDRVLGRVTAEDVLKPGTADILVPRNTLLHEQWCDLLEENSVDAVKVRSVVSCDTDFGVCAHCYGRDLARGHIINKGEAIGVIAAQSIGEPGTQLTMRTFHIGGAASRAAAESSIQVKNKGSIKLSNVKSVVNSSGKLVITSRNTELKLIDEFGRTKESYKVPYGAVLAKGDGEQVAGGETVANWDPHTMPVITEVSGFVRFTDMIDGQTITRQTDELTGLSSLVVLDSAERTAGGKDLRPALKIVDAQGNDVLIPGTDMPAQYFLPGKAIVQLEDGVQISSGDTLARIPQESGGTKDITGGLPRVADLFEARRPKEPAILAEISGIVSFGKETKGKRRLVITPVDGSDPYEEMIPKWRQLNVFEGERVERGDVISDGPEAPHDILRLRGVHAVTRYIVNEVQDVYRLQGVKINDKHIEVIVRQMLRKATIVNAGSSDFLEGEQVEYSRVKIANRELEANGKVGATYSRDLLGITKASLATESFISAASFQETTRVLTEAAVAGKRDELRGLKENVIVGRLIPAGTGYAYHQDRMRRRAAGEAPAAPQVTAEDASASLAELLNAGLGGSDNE
T1 sequence (P0A8V2 whole entry): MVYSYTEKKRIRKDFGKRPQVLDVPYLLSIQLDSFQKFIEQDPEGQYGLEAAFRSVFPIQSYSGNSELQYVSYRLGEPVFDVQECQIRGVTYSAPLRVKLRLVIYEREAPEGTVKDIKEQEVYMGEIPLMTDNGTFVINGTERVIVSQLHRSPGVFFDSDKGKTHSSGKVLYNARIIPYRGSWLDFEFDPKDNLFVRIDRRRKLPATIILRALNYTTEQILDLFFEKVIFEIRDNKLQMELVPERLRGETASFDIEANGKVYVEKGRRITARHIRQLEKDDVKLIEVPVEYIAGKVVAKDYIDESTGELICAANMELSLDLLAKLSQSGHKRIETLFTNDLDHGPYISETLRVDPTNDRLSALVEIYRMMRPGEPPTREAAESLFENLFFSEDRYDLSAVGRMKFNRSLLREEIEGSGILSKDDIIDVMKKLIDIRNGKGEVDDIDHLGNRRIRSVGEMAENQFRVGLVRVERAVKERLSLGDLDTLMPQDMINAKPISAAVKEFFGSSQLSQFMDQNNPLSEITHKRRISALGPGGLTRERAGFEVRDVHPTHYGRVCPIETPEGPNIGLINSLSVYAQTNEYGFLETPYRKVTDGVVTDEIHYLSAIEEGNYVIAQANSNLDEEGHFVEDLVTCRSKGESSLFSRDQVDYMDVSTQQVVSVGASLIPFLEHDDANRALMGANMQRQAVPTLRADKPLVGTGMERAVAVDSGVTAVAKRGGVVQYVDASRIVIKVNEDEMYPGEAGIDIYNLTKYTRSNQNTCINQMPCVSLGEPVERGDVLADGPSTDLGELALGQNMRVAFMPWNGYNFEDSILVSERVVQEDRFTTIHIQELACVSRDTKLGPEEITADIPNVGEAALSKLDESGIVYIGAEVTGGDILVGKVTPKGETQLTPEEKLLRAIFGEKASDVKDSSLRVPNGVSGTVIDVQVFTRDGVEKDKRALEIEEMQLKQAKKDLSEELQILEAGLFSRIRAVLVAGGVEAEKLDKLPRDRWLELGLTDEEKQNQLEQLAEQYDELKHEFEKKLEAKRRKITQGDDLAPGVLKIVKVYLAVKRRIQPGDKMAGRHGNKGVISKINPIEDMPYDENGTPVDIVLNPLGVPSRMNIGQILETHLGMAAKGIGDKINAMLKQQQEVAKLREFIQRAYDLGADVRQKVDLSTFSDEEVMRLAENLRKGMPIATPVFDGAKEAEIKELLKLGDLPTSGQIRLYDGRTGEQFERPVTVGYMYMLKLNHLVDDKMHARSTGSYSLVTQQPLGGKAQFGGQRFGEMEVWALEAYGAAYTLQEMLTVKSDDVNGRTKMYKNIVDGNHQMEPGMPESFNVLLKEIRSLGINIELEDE

Take `Nc1ccc2cc3ccc(N)cc3nc2c1`: in assay [1], the Ratio was 1.13.

Turning to `COc1cc(NS(C)(=O)=O)ccc1Nc1c2ccccc2nc2ccccc12` [AMSACRINE], the inhibition of growth at 100 µg/mL in assay [2] (L1210, 24 h, read-out: GI) was 57%; in [3] (L1210, 48 h, read-out: GI) it was 92%. Besides, the inhibition of growth at 10 µg/mL in assay [4] (L1210, 24 h, read-out: GI) amounted to 50%; in [5] (L1210, 48 h, read-out: GI), 87%. Besides, the inhibition of growth at 1 µg/mL amounted to 42% in [6] (L1210, 24 h, read-out: GI) and 82% in assay [7] (L1210, 48 h, read-out: GI). For the same molecule, the inhibition of growth at 0.1 µg/mL stood at 29% in assay [8] (L1210, 24 h, read-out: GI) and 75% in assay [9] (L1210, 48 h, read-out: GI). For the same molecule, the inhibition of growth at 0.01 µg/mL in assay [10] (L1210, 24 h, read-out: GI) amounted to 6%; in [11] (L1210, 48 h, read-out: GI) it was 8%.

With `COc1ccc2nc3cc(Cl)ccc3c(NC3CC(C)(C)N([O])C(C)(C)C3)c2n1`, the growth inhibition (GI) in [2] was determined as 0%; in assay [3], 38%; in [4], 0%; in assay [5], 15%; in assay [6], 0%; in [7] it was 0%. Further, the growth inhibition (GI) in [8], in assay [9], in [10] and in assay [11] was 0% throughout. In [12], the Ratio amounted to 1.05. Besides, the Activity in assay [13] is 108%; in [14] it was 114%; in assay [15], 110%; in assay [16] it was 110%; in [17] it was 108%; in assay [18], “Dose-dependent effect”.

On to `CC1(C)CC(CNc2c3ccccc3nc3ccccc23)C(C)(C)N1[O]` (stereo unspecified), for which the growth inhibition (GI) in [2] amounted to 48%; in assay [3], 82%; in assay [4], 46%; in assay [5], 79%; in assay [6] it was 12%; in [7], 29%. For the same molecule, the growth inhibition (GI) in assay [8] was found to be 3%; in assay [9], 2%; in assay [10], 0%; in [11], 3%. Also, the Ratio in assay [12] was 1.08. Further, the Activity in assay [19] came to 10%; in [20] it was 22%; in assay [21], 45%; in assay [22], 70%; in assay [23], 87%.

Take `CC1(C)CC(NCCCNc2c3ccccc3nc3ccccc23)CC(C)(C)N1[O]`: the growth inhibition (GI) in assay [2] turned out to be 47%; in [3], 86%; in assay [4], 56%; in [5], 87%; in assay [6], 10%; in assay [7] it was 16%. In addition, the growth inhibition (GI) in [8], in [9], in assay [10] and in [11] was 0% each time. The Activity in assay [19] was determined as 12%; in assay [20], 20%; in [21], 31%; in [22], 42%; in [23], 71%.

In the case of `COc1ccc2nc3cc(Cl)ccc3c(NCC3CC(C)(C)N([O])C3(C)C)c2c1` (stereo unspecified), the growth inhibition (GI) in assay [2] was 40%; in [3] it was 74%; in [4] it was 35%; in [5], 76%; in assay [6], 6%; in [7], 19%. The growth inhibition (GI) turned out to be 0% in assay [8], 5% in [9], 10% in [10] and 7% in [11]. The Ratio in [12] is 1.04. Also, the Activity in assay [13] is 107%; in assay [14] it was 102%; in assay [15], 106%; in assay [16], 106%; in assay [17] it was 112%; in [18], “Dose-dependent effect”.

`CCN(CC)CCCC(C)Nc1c2ccc(Cl)cc2nc2ccc(OC)cc12` (stereo unspecified) [QUINACRINE]: 20 µM corresponded to half-maximal inhibition in [24] (IC50).

Turning to `CC1(C)CC(Nc2c3ccccc3nc3ccccc23)CC(C)(C)N1[O]`, the growth inhibition (GI) in assay [2] stood at 53%; in assay [3], 87%; in [4], 49%; in [5], 84%; in assay [6], 27%; in [7] it was 56%. In addition, the growth inhibition (GI) was 1% in assay [8], 7% in assay [9], 0% in assay [10] and 2% in [11]. For the same molecule, the Ratio in [12] amounted to 1.04. The Activity came to 9% in assay [19]; 21% in assay [20]; 36% in assay [21]; 77% in assay [22]; 96% in [23].

On to `COc1ccc2nc3cc(Cl)ccc3c(NC3CC(C)(C)N([O])C(C)(C)C3)c2c1`, for which the growth inhibition (GI) worked out at 6% in assay [2]; 78% in [3]; 11% in assay [4]; 63% in [5]; 9% in assay [6]; 24% in assay [7]. In addition, the growth inhibition (GI) in assay [8] was 12%; in assay [9], 7%; in [10], 3%; in [11], 8%. Also, the Ratio in assay [12] was determined as 1.02. For the same molecule, the Activity in assay [13] was 116%; in assay [14], 125%; in assay [15], 129%; in assay [16], 120%; in [17], 108%; in assay [18], “Dose-dependent effect”. In addition, in assay [25], the outcome was Active.

In the case of `Nc1c2ccccc2nc2ccccc12`, the Activity in [19] came to 1.8%; in assay [20], 4%; in assay [21], 31%; in [22] it was 31%; in assay [23] it was 40%.
